The list is not random: actives were taken first. Their share in the collection is about 6.6%.
HER2 expr 66K – lowers expression of human Her2 kinase | AID 645 | P04626 | HER2 level % of control, % at 10 µM | SKBR-3 HER2 protein level, AlphaScreen, 18-24 h; stronger effect = lower value | 0.69% of 65,000 active;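 active = HER2 level under 5% of the carrier-only control; inconclusive = no clear call, values can overlap the other calls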;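 note: 100% = DMSO carrier and 0% = 500 nM PU-H71 HSP90 inhibitor; lower value means stronger loss of Her2 protein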
Target sequence (P04626 whole entry, looked up): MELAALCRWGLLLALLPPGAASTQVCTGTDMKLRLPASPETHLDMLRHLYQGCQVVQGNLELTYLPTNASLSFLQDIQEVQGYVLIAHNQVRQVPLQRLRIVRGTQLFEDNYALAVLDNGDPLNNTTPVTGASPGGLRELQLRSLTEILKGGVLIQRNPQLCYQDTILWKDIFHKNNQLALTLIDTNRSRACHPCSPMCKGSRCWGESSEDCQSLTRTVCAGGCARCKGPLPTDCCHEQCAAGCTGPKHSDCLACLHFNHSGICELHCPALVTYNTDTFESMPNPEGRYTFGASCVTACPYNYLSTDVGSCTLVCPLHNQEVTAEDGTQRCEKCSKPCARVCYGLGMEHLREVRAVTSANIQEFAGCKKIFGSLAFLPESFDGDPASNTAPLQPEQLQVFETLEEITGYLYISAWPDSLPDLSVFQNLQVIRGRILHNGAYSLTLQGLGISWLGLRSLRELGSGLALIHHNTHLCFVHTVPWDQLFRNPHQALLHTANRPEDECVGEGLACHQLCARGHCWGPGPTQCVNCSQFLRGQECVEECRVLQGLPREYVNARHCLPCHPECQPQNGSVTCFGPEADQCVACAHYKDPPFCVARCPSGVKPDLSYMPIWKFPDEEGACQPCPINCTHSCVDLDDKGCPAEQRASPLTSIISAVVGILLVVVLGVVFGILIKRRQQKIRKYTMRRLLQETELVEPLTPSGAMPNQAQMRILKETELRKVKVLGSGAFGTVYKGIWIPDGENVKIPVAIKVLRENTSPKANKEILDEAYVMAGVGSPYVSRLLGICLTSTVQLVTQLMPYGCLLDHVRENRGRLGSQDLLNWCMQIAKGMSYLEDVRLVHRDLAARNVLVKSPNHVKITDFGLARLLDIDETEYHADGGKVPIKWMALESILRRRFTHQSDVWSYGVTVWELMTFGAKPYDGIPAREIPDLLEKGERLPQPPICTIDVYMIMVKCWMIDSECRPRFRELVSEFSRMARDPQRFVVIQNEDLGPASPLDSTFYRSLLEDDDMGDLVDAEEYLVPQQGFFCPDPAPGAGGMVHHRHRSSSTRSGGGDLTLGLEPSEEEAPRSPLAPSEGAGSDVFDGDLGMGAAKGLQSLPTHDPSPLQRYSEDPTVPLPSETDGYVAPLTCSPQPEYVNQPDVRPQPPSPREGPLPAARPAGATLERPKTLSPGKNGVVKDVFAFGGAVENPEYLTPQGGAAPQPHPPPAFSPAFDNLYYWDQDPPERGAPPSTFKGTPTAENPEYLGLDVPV
M1 agonist – agonists of M1 muscarinic receptor | 3% of 64,000 active | B-score at 10 µM | AID 626 | CHO-M1 cells, Fluo-4 calcium fluorescence, agonist mode; stronger effect = higher value;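 active = fluorescence rise, raw or as B-score row- and column-corrected plate score, outside the 99.7% band of its plate's samples, either direction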
M1 antagonist – antagonists of rat M1 muscarinic receptor | B-score at 10 µM | 3.4% of 64,000 active | P08482 | CHO-M1 cells, Fluo-4 calcium, ACh EC80 antagonist mode; stronger effect = lower value;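 active = calcium fluorescence response, raw or row-and-column corrected B-score, differing from the plate sample mean either way at a set confidence level, mostly lower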
BAP1 block – inhibitors of human BAP1 deubiquitinase | calls only at 20 µM | 0.48% of 72,000 active | AID 436 | Q92560 | recombinant BAP1, Ub-AMC hydrolysis fluorescence kinetic; stronger effect = lower value;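 active = activity remaining at or below 50% of control, provided the compound also passes the data quality filters; inactive = the rest, including low values that fail the filters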;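 note: 100% = DMSO wells rate and 0% = substrate alone blank rate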
JNK3 inh – inhibitors of human JNK3 kinase | purified JNK3 kinase activity, HTS | inhibition, % at 8 µM | 0.61% of 60,000 active; in the data active = inhibition above about 17%;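 note: 0% = DMSO and 100% = reference inhibitor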
HEK293 NFkB inh – inhibitors of the PMA/ionomycin-induced NF-kB reporter in HEK293 cells. 0.21% of 62,000 active. AID 465. HEK-293 NF-kB luciferase reporter, luminescence. inhibition, % at 3 µM;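 active = inhibition above the mean of all tested compounds plus 3 SD, cut at about 40% in these data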;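 note: 0% = stimulated DMSO wells and 100% = 10 µM reference inhibitor 5653914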
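Timing: 1 h pretreatment, 16 h stimulation, 37 °C; system: HEK-293 cells with stable firefly luciferase reporter driven by four HIV NF-kB elements; doses: 3 µM once, 0.30% DMSO; measured by: luciferase luminescence; control set: DMSO and 10 µM reference inhibitor; repeats: single test; reagent: PMA plus ionomycin mix as NF-kB-activating stimulus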
M1 ag confirm – confirmation of rat M1 muscarinic receptor agonists; shares compounds with M1 agonist; CHO-M1 cells, Fluo-4 calcium fluorescence, agonist mode; actives lie on both sides; fluorescence change (max-min) at 10 µM; 19% of 1,700 active; AID 1488;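 active = fluorescence change differs from the solvent-only DMSO control mean at a set confidence level in both duplicate runs; inconclusive = differs from solvent-only control mean in just one of two runs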;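 note: an EC20 dose of acetylcholine follows compound addition during the same imaging run; raw fluorescence intensity difference in instrument units with no normalization to controls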
M4 agonist ctr – counter-screen for M1 agonists: activity at rat M4 receptor. 9% of 1,700 active. AID 1741. fluorescence change (max-min) at 10 µM. shares compounds with M1 agonist. CHO M4/Gqi5 cells, Fluo-4 calcium fluorescence, agonist mode; actives lie on both sides;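 active = fluorescence change differing from the plate's solvent-only control wells at 99.7% confidence in both duplicates, whether higher or lower; inconclusive = differs from solvent controls in only one of two duplicates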
Active calls of the source: *; i = inactive; ? = inconclusive; . = no result given.

SMILES	HER2 expr 66K	M1 agonist	M1 antagonist	BAP1 block	JNK3 inh	HEK293 NFkB inh	M1 ag confirm	M4 agonist ctr
COc1cccc2cc(-c3nnc(Nc4ccccc4F)s3)c(=O)oc12	.	.	.	i	.	.	.	.
Cc1nn(Cc2ccc(F)cc2)c(C)c1NC(=O)c1noc2c1CCCCC2	95.6	5.89*	0.0906	i	-1.9	8.8	-6.75	-39.6
CCN(CC)S(=O)(=O)c1ccc(C(=O)OCn2nnc3ccccc3c2=O)cc1	160.4	6.24*	0.219	i	1.3	13.3	-18.3	?
Cc1ccc(C)c(N2CCN(Cc3nnnn3C3CCCCC3)CC2)c1	104.1	10.2*	0.00406	i	-5.6	9.1	-6.38	-23.7
Cc1ccc2[nH]c(=O)c(CN(Cc3ccccc3Cl)C(=O)N3CCOCC3)cc2c1	62.1	2.24*	0.443	i	2.2	-5.6	-29*	-81.6*
Cc1nn(Cc2ccc(Cl)c(Cl)c2)c(C)c1NC(=O)c1cc(-c2ccc3c(c2)OCO3)on1	62.7	4.14*	-1.89	i	-6.6	19.0	31.1	-10.8
CCCCCCc1cc2c(=O)c(-c3csc(C)n3)coc2cc1O	.	.	.	i	.	.	.	.
Cc1c(C(=O)N2CCN(c3ccc(F)cc3)CC2)sc2nc(-c3ccccc3)cn12	88.3	0.312	0.803	i	3.2	4.0	.	.
Cc1ccc2c(c1)[nH]c1c(=O)n(CCN3CCNCC3)cnc12	56.4	-2.01	0.553	i	-7.7	4.5	.	.
CCCCCCNC(=O)C(C#N)c1nc2ccccc2nc1N1CCOCC1 (configuration not stated)	99.7	156*	0.628	i	-3.9	26.6	179*	1619*
Cc1ccc(S(=O)(=O)N2CCN(S(C)(=O)=O)C2c2ccccc2)cc1 (configuration not stated)	76.2	2.65*	0.0836	i	0.4	18.8	-41.2*	?
O=C(O)c1cc(O)c2c(c1)C(=O)c1cccc(O)c1C2=O	115.2	67.5*	-0.0907	i	-0.3	.	189*	?
O=S(=O)(NCc1ccncc1)c1ccc(Br)s1	133.1	3.68*	-1.8	i	1.7	42.2*	6.21	-23.4
CCOc1ccc2nc(NC3=NCN(Cc4ccco4)CN3)nc(C)c2c1	99.8	-0.582	-0.0229	.	-1.2	-14.1	.	.
CCOC(=O)COn1c(=O)c(-c2cccs2)[n+]([O-])c2ccccc21	124.8	88.4*	-0.0764	i	5.8	13.7	800*	?
Cc1ccc(NC(=O)c2ccco2)cc1NC(=O)CSc1nnc(-c2cccs2)n1C	108.2	-0.103	-0.264	i	-1.7	11.3	.	.
CCOc1ccc2nc(N3CCC(C(=O)N4CCN(C(=O)c5ccco5)CC4)CC3)sc2c1	78.6	2.83*	-0.371	i	-5.3	10.9	?	-38.2
Cc1cc2cc(CCNC(=O)c3ccc(Br)o3)c(=O)[nH]c2cc1C	82.9	3.67*	-1.14	i	4.6	-12.3	-14.7	-25.7
CC(=O)c1c(C)oc2ccc(N(C(=O)c3ccc(Cl)cc3)S(=O)(=O)c3ccccc3)cc12	.	.	.	i	.	.	.	.
O=C(CSc1nc2[nH]ncc2c(=O)n1-c1ccccc1)c1ccc2c(c1)OCCO2	75.3	7.22*	-0.463	i	4.6	-1.6	?	-34.9
COC(=O)c1cc(OC)c(OC)cc1NC(=O)C1CCC(=O)N1S(=O)(=O)c1ccc(C)cc1 (configuration not stated)	.	-2.01*	-0.0421	i	-5.8	24.5	?	-25.9
COc1ccc(C2CC(c3c(C)nc4ccc(Br)cc4c3-c3ccccc3)=NN2C(C)=O)cc1 (configuration not stated)	.	.	.	i	.	.	.	.
CCOC(=O)C1=C(C)NC2=C(C(=O)CC(C)(C)C2)C1c1cccc(C)n1 (configuration not stated)	116.8	0.975	0.896	.	0.8	15.4	.	.
OC(CN1CCOCC1)CN(c1ccccc1)c1ccccc1 (configuration not stated)	70.6	-0.602	-0.0705	i	-2.5	8.4	.	.
CCOc1ccc(CCNC(=O)c2oc3c(c2C)-c2[nH]ncc2CC3)cc1OCC	60.5	3.24*	-0.0157	i	7.4	4.7	-23.5*	-73.8*
SMILES	HER2 expr 66K	M1 agonist	M1 antagonist	BAP1 block	JNK3 inh	HEK293 NFkB inh	M1 ag confirm	M4 agonist ctr
CC1(C)CC(=O)c2cc(OCC(=O)NCCCN3CCN(c4ccc(F)cc4)CC3)ccc2O1	84.1	13.2*	-0.875	i	-3.1	13.3	10.6	-55
CCn1c(SCC(=O)Nc2cccc(NC(=O)c3ccco3)c2)nnc1-c1cccs1	118.6	4.16*	-0.743	i	-0.7	16.3	-10.5	-33.9
COc1cccc(C2C=C(c3ccc(Br)s3)Nc3ncnn32)c1OC (configuration not stated)	65.8	17.6*	-0.959	i	2.7	15.1	170*	156*
CCCCOC(=O)c1cccc(NC(=O)c2c(C)cc(C)cc2C)c1	.	.	.	i	.	.	.	.
CC(Nc1ncnc2nc[nH]c12)c1ccccc1 (configuration not stated)	92.6	2.79*	0.319	i	1.0	11.0	-14.1	-29.2
O=CNC1CCCc2c1[nH]c1ccc(Cl)cc21 (configuration not stated)	105.6	0.544	0.109	i	-1.4	4.9	.	.
COc1cc2nc(NCC3CCCO3)n3nc(-c4cccnc4)nc3c2cc1OC (configuration not stated)	87.2	2.86*	-3.89*	i	4.0	11.4	?	-38.7
CCOC(=O)c1cccc(NC(=O)c2ccc(F)cc2)c1	.	.	.	i	.	.	.	.
CC1CN(c2nc3ccccc3nc2C(C#N)C(=O)NC2CCCCC2)CC(C)O1 (configuration not stated)	106.7	40.6*	0.1	i	-2.8	6.0	-31.3*	-62.4
COC(=O)c1ccc(-c2ccco2)n1Cc1nc(-c2ccc(OC)c(OC)c2)oc1C	52.0	1.85*	0.19	i	-3.1	8.9	-19.3	-13.2
Cc1cc(C)nc(SCC(=O)N2CCC(C(N)=O)CC2)n1	109.1	2.67*	0.772	i	-2.8	21.0	?	-43.7
O=C(Nc1ccc2c(c1)OCO2)N1CCN(c2cccc(C(F)(F)F)c2)CC1	82.3	2.86*	-2.2	i	-9.8	9.9	?	?
CCOc1ccc(C2C=C(c3ccc(C)cc3)Nc3ncnn32)cc1 (configuration not stated)	126.5	5.48*	-0.857	i	-1.6	3.7	129*	?
CCCC(OC(=O)CC1Sc2ccccc2NC1=O)C(=O)NCc1ccco1 (configuration not stated)	110.6	2.49*	1.16	i	.	10.2	-19.3	-31
O=C1CC(c2cn(Cc3ccccc3)c3ccccc23)C(=O)N1c1ccccc1 (configuration not stated)	.	.	.	i	.	.	.	.
O=C(NCc1ccc2c(c1)OCO2)C1CCN(c2ccc(S(=O)(=O)N3CCCC3)cc2)CC1	202.3	2.56*	-1.86	.	.	22.9	-13.6	-33.2
COc1cccc(-c2nc(NCC3CCCO3)c3ccccc3n2)c1O (configuration not stated)	85.3	7.1	-0.825	i	-2.1	.	.	.
CCCN(CCC)C(=O)Cn1ccc(=N)c2ccccc21	123.7	-0.295	-1.49	i	1.3	2.7	.	.
c1ccc(SN=C(c2ccccc2)c2ccccc2)cc1	.	.	.	i	.	.	.	.
CCOC(=O)C1CCN(C(=O)CSCc2nc(-c3ccc(OCC)cc3)oc2C)CC1	101.1	5.14*	-1.61	i	5.4	13.1	-10.6	?

Screens deposited in PubChem by several laboratories.
